E coli WT exp – E. coli BW25113 growth inhibition, expanded screen; OD600 absorbance; growth inhibition, % at 100 µM; hit rate 0.15% among 98,000; AID 710;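 active = growth inhibition above about 50% at one test dose, limit read from the data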;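 note: growth measured after 20 h incubation at 37 °C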
Pyk2 oligo antag – Pyk2 (human) oligomerization antagonism. Q14289. Q293 cells, Pyk2 FERM NanoBiT luminescence; active compounds read low. z-score (the deposit names both 25 µM and 10 µM). hit rate 0.83% among 99,000. AID 1347419;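 active = Z-score of -3 or lower, scaled per plate to the spread of control and sample wells; inactive = z-score above -3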;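 note: negative z-score means lost luminescence so less FERM oligomerization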
Target sequence (Q14289 whole entry, looked up): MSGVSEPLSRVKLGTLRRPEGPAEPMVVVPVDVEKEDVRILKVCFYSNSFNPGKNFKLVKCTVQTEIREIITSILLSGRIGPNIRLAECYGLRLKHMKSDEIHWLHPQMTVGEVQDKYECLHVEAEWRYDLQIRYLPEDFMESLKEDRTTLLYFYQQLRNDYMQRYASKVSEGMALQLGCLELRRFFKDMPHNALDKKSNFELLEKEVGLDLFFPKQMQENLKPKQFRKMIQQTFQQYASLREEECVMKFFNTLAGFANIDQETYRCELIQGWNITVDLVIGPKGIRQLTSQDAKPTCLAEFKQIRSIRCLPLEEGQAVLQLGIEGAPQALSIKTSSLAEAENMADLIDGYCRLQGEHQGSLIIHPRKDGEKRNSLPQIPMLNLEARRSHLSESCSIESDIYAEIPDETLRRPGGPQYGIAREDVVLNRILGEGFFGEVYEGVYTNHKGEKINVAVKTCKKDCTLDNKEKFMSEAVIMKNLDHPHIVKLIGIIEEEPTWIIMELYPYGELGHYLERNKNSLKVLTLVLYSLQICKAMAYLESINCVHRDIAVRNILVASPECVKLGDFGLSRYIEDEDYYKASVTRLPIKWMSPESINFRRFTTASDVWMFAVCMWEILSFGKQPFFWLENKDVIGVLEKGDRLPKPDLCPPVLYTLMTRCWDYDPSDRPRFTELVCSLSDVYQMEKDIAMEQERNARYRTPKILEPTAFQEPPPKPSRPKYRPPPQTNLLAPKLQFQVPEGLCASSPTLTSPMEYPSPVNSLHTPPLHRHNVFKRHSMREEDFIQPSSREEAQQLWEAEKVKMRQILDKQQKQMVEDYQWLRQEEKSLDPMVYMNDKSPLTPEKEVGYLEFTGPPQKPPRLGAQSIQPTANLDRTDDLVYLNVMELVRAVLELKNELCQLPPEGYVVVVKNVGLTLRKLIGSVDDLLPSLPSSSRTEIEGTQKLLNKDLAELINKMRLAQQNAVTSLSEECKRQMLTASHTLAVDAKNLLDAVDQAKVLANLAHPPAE
Mac1 fbg enh – increases human CD11b/CD18 adhesion to fibrinogen; activation, % at 10 µM; P05107+P11215; hit rate 0.07% among 93,000; K562 CD11b/CD18 adhesion to fibrinogen, ATPlite luminescence;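 active = 10 µM primary screen giving 50% or more activity, confirmed by 40% or more on retest at that dose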
Mac1 fbg inh – inhibitors of human CD11b/CD18 binding to fibrinogen; P05107+P11215; K562 CD11b/CD18 adhesion to fibrinogen, ATPlite luminescence; Mn2+ added to activate the integrin; inhibition, % at 10 µM; hit rate 0.54% among 93,000; AID 1497;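 active = primary inhibition of 50% or more at 10 µM, then 40% or more on retest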
Ecoli tolC – growth inhibitors of E. coli BW25113 tolC mutant | OD615 | hit rate 2.2% among 65,000 | growth inhibition, % at 10 µM (by protocol);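 active = growth inhibition at or above a cutoff equal to the mean over every tested compound plus 3 SD, cut at about 60% in these data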;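 note: growth measured after 20 h incubation at 37 °C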
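Test system – E. coli BW25113 ΔtolC::kan, tolC deletion mutant strain · Detection – OD at 615 nm · Buffer or medium – LB with kanamycin 50 µg/mL · Times – 20 h compound exposure of bacteria at 37 °C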
Large screens that a line does not name were inactive. Rows were chosen to be rich in hits. Some 2.3% of all compounds tested hit in one or more screens of this group.

O=C(NCc1ccccc1)c1ccc(S(=O)(=O)N2CCCc3ccccc32)cc1	none (no result: Mac1 fbg enh, Mac1 fbg inh, Ecoli tolC)
C=CCn1c(=O)c2c3c(sc2n2c(Nc4ccc(OC)cc4)nnc12)CCCC3	none
COc1ccc(C)cc1NC(=O)CSc1nnc(COc2ccccc2)n1Cc1ccco1	Ecoli tolC 76
O=C(NC1CCCCC1)c1sc(=S)n2c1[nH]c(=O)c1ccccc12	Pyk2 oligo antag -3, Mac1 fbg inh 105, Ecoli tolC 100
Cc1ccccc1NC(=S)NC(NC(=O)c1ccccc1C)C(Cl)(Cl)Cl (stereo unspecified)	none (no result: Mac1 fbg enh, Mac1 fbg inh, Ecoli tolC)
Nc1nc(OCC(F)(F)F)cc(Oc2ccccc2F)n1	Pyk2 oligo antag -3.8
CCC(Oc1ccccc1)C(=O)Nc1ccc(-c2nnc(-c3ccco3)o2)cc1 (stereo unspecified)	Ecoli tolC 66
C=CCn1c(SCc2nc3ccccc3c(=O)[nH]2)nc2ccccc2c1=O	none (no result: Ecoli tolC)
COc1cccc(NC(=O)CSc2nnc(Cc3cccs3)n2-c2ccc(C)cc2)c1	Pyk2 oligo antag -3.2 (no result: Ecoli tolC)
COc1ccc(-c2oc(NC(=O)CSc3ncn[nH]3)c(C#N)c2-c2ccc(OC)cc2)cc1	Pyk2 oligo antag -4.04 (no result: Ecoli tolC)
CCCCOc1ccc(C(=O)Nc2ccncc2)cc1	Mac1 fbg inh 96
CCOc1ccccc1N1CCN(CC(O)COc2ccc3c(C)cc(=O)oc3c2)CC1 (stereo unspecified)	none
CCn1cc(C(=O)NCc2cccnc2)c(=O)c2cc(F)c(N3CCN(C(=O)c4ccco4)CC3)cc21	E coli WT exp 97.0 (no result: Ecoli tolC)
CCOc1cc(S(=O)(=O)n2cc(-c3ccc(F)cc3)c(N)n2)cc(OCC)c1OCC	Ecoli tolC 63.3
Cc1ccccc1C(=O)OCn1nnc2ccccc2c1=O	none (no result: Pyk2 oligo antag)
CCCn1nnnc1NC(=O)CSc1ccc(Cl)cc1	Ecoli tolC 75
Cc1ccc2c(c1)[nH]c1c(N3CCN(Cc4ccccc4)CC3)ncnc12	Ecoli tolC 100
Cc1cc(C)cc(Nc2ncc3c(n2)CCCC3=O)c1	none
N#Cc1cc2c(nc1SCC1COc3ccccc3O1)CCC2 (stereo unspecified)	none
COc1ccc(C2OC(=O)CC2C(=O)NC2CCCCCC2)cc1OC (stereo unspecified)	none
Cc1ccc(NC(=O)c2cc(S(=O)(=O)c3ccccc3)ccc2Cl)cc1	none (no result: Ecoli tolC)
CCOc1cc(C(=S)N2CCOCC2)ccc1OS(=O)(=O)c1ccc(NC(C)=O)cc1	Mac1 fbg inh 88 (no result: Ecoli tolC)
O=C(CSc1nc2ccccc2[nH]1)Nc1cc(C(F)(F)F)ccc1N1CCOCC1	Ecoli tolC 100
COc1ccc(C2CC(=O)C3=C(C2)Nc2ncnn2C3c2ccccc2C)c(OC)c1 (stereo unspecified)	Pyk2 oligo antag -3.6
CCOc1ccc2nc(NC(=O)c3ccc(OC)c(S(=O)(=O)N4CCOCC4)c3)sc2c1	Pyk2 oligo antag -3.7 (no result: Ecoli tolC)
CCC(C)C(NC(=O)C1CCC(C)CC1)C(=O)NCc1ccccn1 (stereo unspecified)	none (no result: Ecoli tolC)
O=C1OC(c2ccc(O)cc2)(c2ccc(O)cc2)c2ccccc21	Ecoli tolC 72 (no result: E coli WT exp, Pyk2 oligo antag, Mac1 fbg enh, Mac1 fbg inh)
Cc1cc(/C=N/n2cnnc2)c(C)n1-c1ccc(OCc2ccc(Cl)cc2Cl)cc1	Mac1 fbg inh 99 (no result: Ecoli tolC)
CC(C)(C)NC(=O)C12CCC(C)(c3nc4ccccc4nc31)C2(C)C (stereo unspecified)	none (no result: Ecoli tolC)
C=C(C)COc1ccc(-c2[nH]ncc2Oc2cccc(OC)c2)c(O)c1	Pyk2 oligo antag -3.6, Ecoli tolC 100
COc1cc(/C=N/N(C)c2ccccc2)ccc1O	Pyk2 oligo antag -3 (no result: Ecoli tolC)
O=C(Nc1nc2n(n1)C(c1ccc(Cl)cc1)CC(c1ccc(Cl)cc1)N2)c1ccco1 (stereo unspecified)	Ecoli tolC 61 (no result: Pyk2 oligo antag)
CCOc1ccc(C(=O)Nc2ccc(S(=O)(=O)N3CCOCC3)cc2)cc1OCC	none
COc1ccc(CN(C(=O)CSc2nnc(-c3ccccc3C)o2)c2ccc(F)cc2)cc1	none (no result: E coli WT exp, Mac1 fbg enh, Mac1 fbg inh, Ecoli tolC)
ONC=Nc1cccc2nonc12	none
CCC(=O)N1CCN(c2cc3c(cc2F)c(=O)c(C(=O)O)cn3CC)CC1	Ecoli tolC 100.0 (no result: E coli WT exp, Pyk2 oligo antag, Mac1 fbg enh, Mac1 fbg inh)
c1ccc(Cn2nnnc2C(c2cccs2)N2CCCCCC2)cc1 (stereo unspecified)	Ecoli tolC 77 (no result: Mac1 fbg enh, Mac1 fbg inh)
Cc1nc2c(ccc3nc(NC(=O)c4ccc5c(c4)OCCO5)sc32)s1	Mac1 fbg inh 67
NNC(=O)c1cc2c(s1)CCCCCC2	none (no result: Ecoli tolC)
CC(=O)N1CCN(c2ccc(NC(=O)c3ccc4c(c3)OCCO4)cc2)CC1	none
Cc1cc(/C=C(/C#N)c2cccc(F)c2)c(C)n1-c1cccnc1	Ecoli tolC 99
CC(C)n1c(Nc2ccccc2)nc2ccccc21	none
CC1CCCCC1NC(=O)COC(=O)c1ccc(N(C)C)cc1 (stereo unspecified)	Pyk2 oligo antag -3.1 (no result: Ecoli tolC)
COC(=O)CNC(=O)/C=C/c1ccc(OC)cc1	none (no result: Mac1 fbg enh, Mac1 fbg inh, Ecoli tolC)
CCOC(=O)c1c(C)[nH]c(C)c1C(=O)COC(=O)c1cc2ccccc2cc1O	Mac1 fbg inh 62.2 (no result: E coli WT exp, Pyk2 oligo antag, Ecoli tolC)
O=C(NNC(=O)c1cccnc1)Nc1ccc(Cl)c(Cl)c1	none (no result: Mac1 fbg enh, Mac1 fbg inh, Ecoli tolC)
COc1ccc(N2CCN(C(c3ccccc3OC)c3nnnn3Cc3ccco3)CC2)cc1 (stereo unspecified)	Pyk2 oligo antag -3.2
Cc1ccc(-c2nnn(CCC(=O)NC3CCCC3)n2)cc1	none
CN(C)c1ccc(/C=N/N=C2/NC(=O)/C(=C/c3ccc([N+](=O)[O-])cc3)S2)cc1	none (no result: Mac1 fbg enh, Mac1 fbg inh, Ecoli tolC)
CC(=O)Nc1ccc(S(=O)(=O)N2CCCc3ccccc32)cc1	none
FC(F)Sc1ccc(NC(=S)NCC2CCCCC2)cc1	Mac1 fbg inh 92 (no result: Ecoli tolC)
CCCCOc1ccc(C(=O)NC)cc1	none
CC(C)(C)C1CCc2c(sc(NC(=O)c3cc(C4CC4)on3)c2C#N)C1 (stereo unspecified)	Mac1 fbg inh 54.1 (no result: Pyk2 oligo antag)
Cc1nc2ccc3nc(NC(=O)c4ccc5c(c4)OCCO5)sc3c2s1	none
COC(=O)c1sccc1NC(=O)c1cc2c(s1)CCCC2	Ecoli tolC 61
CCOc1cc(/C=C2\C(=O)N(c3ccc(C(N)=O)cc3)N=C2C)ccc1OC(=O)c1cccs1	Mac1 fbg enh 81 (no result: Ecoli tolC)
O=C(Nc1ccc(F)cc1)c1ccc(CSc2ccccc2)o1	Mac1 fbg inh 97 (no result: E coli WT exp, Pyk2 oligo antag, Ecoli tolC)
CN1CCN(C(=O)c2ccc(-n3cccc3)cc2)CC1	none (no result: Mac1 fbg enh, Mac1 fbg inh, Ecoli tolC)
Cn1cnnc1SC(C(=O)Nc1cccc(C(F)(F)F)c1)c1ccccc1 (stereo unspecified)	none (no result: Ecoli tolC)
CCC(Oc1ccccc1)C(=O)N1CCN(C(=O)C(CC)Oc2ccccc2)CC1 (stereo unspecified)	none (no result: Ecoli tolC)
C=C(C)COc1ccc(-c2[nH]ncc2-c2ccc(OC)c(OC)c2)c(O)c1	Ecoli tolC 91
